Source: PubChem BioAssay
FXIa inh: inhibitors of human coagulation factor XIa. P03951. purified FXIa, Boc-Glu-Ala-Arg-AMC fluorogenic substrate. inhibition, % at 5 µM. actives 0.14% (n = 220,000). AID 798;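 active = inhibition of at least 40%; inactive = inhibition below 40%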;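 also: fluorescence of freed AMC excited at 355 nm; 0% = enzyme without compound and 100% = no enzyme blank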
Thrombin inh: thrombin (human) inhibition; alpha-thrombin, Boc-VPR-AMC fluorogenic substrate cleavage; AID 1046; P00734; actives 0.26% (n = 220,000); inhibition, % at 5 µM;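 active = inhibition at or above 40%; inactive = inhibition below 40%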;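 also: 0% = enzyme with no compound and 100% = wells without enzyme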
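System: human alpha-thrombin protein; Compound dosing: one concentration per compound, 5 µM, with 0.2% DMSO; Timing: reaction at room temperature; Technique: AMC fluorescence, 355/460 nm; Controls: enzyme without compound as high, wells lacking enzyme as low.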
FXIIa inh: blocks human coagulation factor XIIa protease activity. purified FXIIa, Boc-QGR-AMC fluorogenic substrate, 2 h. actives 0.3% (n = 220,000). AID 800. P00748. inhibition, % at 5 µM; in the data active = inhibition above about 40%;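 also: 0% = enzyme with no compound and 100% = blank without enzyme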
Target sequence (P00748 20-372 limits assumed): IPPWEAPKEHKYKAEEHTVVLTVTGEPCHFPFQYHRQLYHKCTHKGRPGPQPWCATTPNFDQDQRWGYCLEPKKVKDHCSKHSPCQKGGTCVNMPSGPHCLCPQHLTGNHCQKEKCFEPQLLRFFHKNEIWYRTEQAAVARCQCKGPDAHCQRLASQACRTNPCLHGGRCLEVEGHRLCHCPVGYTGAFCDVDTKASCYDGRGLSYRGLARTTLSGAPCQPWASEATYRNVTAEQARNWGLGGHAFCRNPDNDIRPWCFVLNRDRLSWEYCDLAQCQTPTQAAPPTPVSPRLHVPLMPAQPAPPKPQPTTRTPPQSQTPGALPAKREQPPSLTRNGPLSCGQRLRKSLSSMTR
Target sequence (P00748 373-615 limits assumed): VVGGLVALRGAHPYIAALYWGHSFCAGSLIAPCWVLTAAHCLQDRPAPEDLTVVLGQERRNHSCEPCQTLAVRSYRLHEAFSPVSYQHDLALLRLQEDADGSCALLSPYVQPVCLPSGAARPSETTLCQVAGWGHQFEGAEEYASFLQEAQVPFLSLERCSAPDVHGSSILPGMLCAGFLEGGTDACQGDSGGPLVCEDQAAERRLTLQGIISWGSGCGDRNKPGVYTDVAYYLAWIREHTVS
KLK5 inh: blocks human kallikrein 5 protease activity; actives 0.59% (n = 210,000); recombinant hK5, fluorogenic AMC substrate cleavage; Q9Y337; inhibition, % at 5 µM;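 active = inhibition of 40% or more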;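 also: 0% = enzyme controls without compound and 100% = no-enzyme blanks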
Calpain2 inh: blocks pig calpain II enzyme activity. purified calpain II, fluorogenic peptide substrate, 30 min. inhibition, % at 16 µM. actives 0.37% (n = 220,000). AID 1236;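 active = inhibition above about 50%, limit read from the data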
* hit, by the source's call; / = no result given. The list is not random: actives were taken first. Their share in the collection is about 1.4%.

SMILES | FXIa inh | Thrombin inh | FXIIa inh | KLK5 inh | Calpain2 inh
Cn1c(SCC(=O)N2CCc3ccccc3C2)nnc1-c1ccncc1 | -15 | 3 | 14 | -11 | -12
O=C(O)Cc1sc(N/N=C\c2ccncc2)nc1-c1ccccc1 | 35 | 15 | 19 | 32 | 13
O=C(CCN1CCCCC1)N/N=C/c1c[nH]c2ccccc12 | -2 | -5 | -1 | -1 | -20
O=c1[nH]c2ccsc2c(=O)n1CCO | -4 | -7 | 3 | -1 | -12
S=C(NCCc1ccccc1)NCCc1ccccc1 | 26 | -2 | 24 | -9 | -7
O=C(Cc1ccc([N+](=O)[O-])cc1)N1N=C(C2CC2)CC1(O)C(F)(F)F (stereo unspecified) | 0 | 0 | 3 | -14 | 34
Cc1ccc(OCCn2c(=S)[nH]c3c(N)ncnc32)cc1 | -1 | -8 | 7 | 2 | -20
CC(=O)N1CCc2cc(N=NC3=C(O)CC(C)(C)CC3=O)ccc21 | -1 | -3 | 3 | 1 | 11
COCCNc1ccc(N2C(=O)C3CCCCC3C2=O)cc1[N+](=O)[O-] (stereo unspecified) | 0 | 0 | 8 | / | 43
CCN1CCN(C2=CC3=CC(=C(C#N)C#N)CCC3CC2)CC1 (stereo unspecified) | 10 | 15 | 17 | 6 | 61*
O=C(NC1CCCCC1)C(c1ccc(O)c(O)c1)N(C(=O)Cn1nnc2ccccc21)c1cccc(O)c1 (stereo unspecified) | -1 | -5 | 7 | 1 | -39
COc1ccc2c(c1)C(c1ccc(N3CCOCC3)cc1)=NNC(c1cccnc1)=N2 | 7 | 28 | 13 | 94* | 31
Cc1cccc(C)c1NC(=O)CNc1ncnc2sc(C)c(C)c12 | 3 | -13 | 10 | -9 | 2
Cc1ccc(OCCOc2ccc(Br)cc2)c([N+](=O)[O-])n1 | 7 | 2 | 14 | -9 | 5
O=C(NCC1CC1)c1onc(CSc2ccncc2)c1C(=O)NCC1CC1 | 2 | 0 | 12 | 3 | -7
C/C=C\C(=O)Nc1cccc(C2=NOC3(C2)C[C@@H](C(N)=O)N(C(=O)c2ccc(OC)cc2)C3)c1 (stereo partly specified) | 2 | -1 | 7 | 3 | -18
Cc1c(/C=N/NC(=O)C(NC(=O)c2ccc3c(c2)OCO3)C(C)C)c2ccccc2n1C (stereo unspecified) | 5 | -10 | 6 | -13 | -11
CC(=O)Nc1ccccc1-c1nc2ccc(C(=O)N3CCN(c4cccc(C)c4)C(C)C3)cc2[nH]c1=O (stereo unspecified) | -4 | 18 | 16 | 59* | 0
CC(C)CCN1CCN(CC(c2ccccc2)c2ccccc2)CC1CCO (stereo unspecified) | -4 | -7 | 10 | 2 | -4
O=C(NNC(=O)c1cccnc1)Nc1ccc([N+](=O)[O-])cc1 | 9 | 34 | 24 | 42* | 32
O=C(Cc1cccs1)NCC1CCCO1 (stereo unspecified) | -5 | -3 | 2 | -16 | -42
CCN1CCN(C(c2cccs2)C(C)NS(=O)(=O)c2ccccc2)CC1 (stereo unspecified) | 0 | -5 | 13 | -2 | 57*
Cc1cc2ncn(-c3ncnc4sc5c(c34)CCC(C)C5)c2cc1C (stereo unspecified) | 0 | -6 | 13 | -12 | 66*
CC(C)C(NS(=O)(=O)c1ccccc1)C(=O)OCc1cc([N+](=O)[O-])cc2c1OCOC2 (stereo unspecified) | 11 | 48* | 7 | 39 | 44
Cc1cc2cc(CNC(=O)NC3CCCCC3)ccc2[nH]1 | -5 | 3 | -1 | -3 | 39
SMILES | FXIa inh | Thrombin inh | FXIIa inh | KLK5 inh | Calpain2 inh
COCCn1c(N)c(C(=S)NC(=O)c2cccs2)c(=O)[nH]c1=O | 18 | 1 | 35 | 90* | 19
Cc1ccccc1NC(=O)C(=O)Nc1ccccc1C | 14 | -1 | 6 | 2 | 9
CCC(SC1=N/C(=C/c2ccccc2OC)C(=O)N1c1ccccc1)C(=O)Nc1cc(C)on1 (stereo unspecified) | 3 | 1 | 16 | 3 | -18
O=C(O)c1ccc(/C=N/NC(=O)c2ccc(F)cc2)cc1 | -6 | 68* | -1 | -4 | 0
O=C(NC1CCCC1)C(c1ccccn1)N(C(=O)c1csnn1)C1CC1 (stereo unspecified) | 44* | 2 | 15 | -4 | 8
COc1cccc(-c2cc(C(=O)Nc3c(C)nn(Cc4ccccc4)c3C)no2)c1 | 10 | 41* | 10 | 55* | 44
COc1cc(C(=O)Nc2ccc3c(c2)OCCO3)ccc1OC(C)C | 9 | 34 | -2 | 63* | 8
CC1(C)CC(=O)c2cnc(NC(=O)Cc3ccc(Cl)cc3)nc2C1 | 1 | 36 | 2 | 86* | 36
CCOC(=O)C(=O)N(Nc1ccccc1C)c1ccccc1C | -4 | -12 | 4 | 0 | 11
Cc1cccc(C)c1OCC(O)CN (stereo unspecified) | 11 | 19 | 6 | 52* | 0
CCOC(=O)c1sc2ncn(/N=C/c3cccnc3)c(=O)c2c1C | -12 | -5 | -2 | 7 | 19
COc1ccc(CN(C)C(=S)Nc2ccc(Cl)cc2)cc1 | 27 | -1 | 42* | 30 | 30
COc1ccc(CCNC(=O)C(=O)NCC2CCCO2)cc1OC (stereo unspecified) | 3 | 29 | 15 | 51* | 26
CC(=O)Nc1ccc(NC(=O)CSc2nccn2Cc2ccccc2)cc1 | 4 | 15 | 3 | 57* | 17
Cc1cccc(NC(=O)N2CCCC2C(=O)Nc2ccccc2)c1 (stereo unspecified) | 1 | -7 | 9 | 1 | -21
COc1ccc(C(=O)Nc2ccc(N3CCN(c4ccc(OC)cc4)CC3)c(C#N)c2)cc1 | 47* | 15 | 3 | 27 | -70
COc1ccc(C(OC(=O)c2ccco2)C(=O)NC2CCCCC2)cc1OC (stereo unspecified) | 8 | 36 | 15 | 83* | 17
CCC(=O)c1ccc(OCc2ccccc2)c(OC)c1 | -2 | -8 | 0 | -20 | 12
Cc1ccccc1Oc1ncnc2oc(-c3ccccc3)cc12 | 7 | 34 | 22 | 59* | 8
COc1ccc(-c2csc(N3C(=O)C4C5c6ccccc6C(c6ccccc65)[C@@H]4C3=O)n2)cc1 (stereo partly specified) | 0 | -3 | 8 | -20 | -23
Cc1ccc(C(=O)C(=O)c2ccc(C)c(N)c2)cc1N | 53* | 14 | 40* | 26 | 11
CCOC(=O)C(=CNc1ccc(C)cc1C)C(=O)OCC | 3 | -5 | -8 | -10 | 30
Cc1ccc(N(CC(O)CN2C(=O)NC(C)(C)C2=O)S(=O)(=O)c2ccc(C)cc2)cc1 (stereo unspecified) | 34 | 12 | 49* | 31 | 13
O=C1c2cccc(Sc3ccccc3)c2C(=O)c2c(Sc3ccccc3)cccc21 | -1 | -3 | 6 | -2 | 50*
COc1ccccc1-n1c2c(cc(C(=O)N3CCC(C)CC3)c1=O)C(=O)CC(C)(C)C2 | 17 | 10 | 38 | 52* | 8
COc1cc(CC(=O)Nc2cccc(C(F)(F)F)c2)cc(OC)c1OC | 5 | 0 | 6 | -3 | 14
CCOC(=O)/C=C/C(=O)N1CCN(C(=O)/C=C/C(=O)OCC)CC1 | -4 | -7 | 4 | -2 | -18
c1ccc(CCNc2ncnc3scc(C4COc5ccccc5O4)c23)cc1 (stereo unspecified) | -2 | -6 | -3 | -15 | 60*
